In ChEMBL document CHEMBL4354843, “Structure-Based Design of a Potent and Selective Covalent Inhibitor for SRC Kinase That Targets a P-Loop Cysteine” (J Med Chem, 2020) one finds Activity and IC50 data, which are given here for one compound.

Test [1] deals with Vascular endothelial growth factor receptor 2 (Homo sapiens) (UniProt P35968). Kind of test: Binding affinity to wild-type human partial length VEGFR2 (R787 to P1253 residues) expressed in mammalian expression system assessed as residual binding level at 1 uM by Kinomescan method relative to control. In outline:
(§1)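 Active site-directed competition binding panel (KinomeScan, 468 kinases). Test compound at 1 μM. Read-out is kinase binding remaining versus DMSO control, expressed as percent of control. Scores above 35% are treated as weak binding.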

In test [2] the target is Ephrin type-A receptor 8 (Homo sapiens) (UniProt P29322). Kind of test: Binding affinity to wild-type human partial length EPHA8 (Q608 to C920 residues) expressed in bacterial expression system assessed as residual binding level at 1 uM by Kinomescan method relative to control. The method, boiled down: (§2)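 Active-site-directed competition binding panel of 468 kinases (KinomeScan), compound at 1 μM. The read-out is kinase remaining bound, given as a percentage of the DMSO control. […]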

The target in test [3] is Proto-oncogene tyrosine-protein kinase receptor Ret (Homo sapiens) (UniProt P07949). Kind of test: Binding affinity to wild-type human partial length RET (E713 to D1014 residues) expressed in bacterial expression system assessed as residual binding level at 1 uM by Kinomescan method relative to control.
The target of test [4] is Serine/threonine-protein kinase PLK1 (Homo sapiens) (UniProt P53350). Kind of test: Binding affinity to wild-type human partial length PLK1 (A33 to F325 residues) expressed in mammalian expression system assessed as residual binding level at 1 uM by Kinomescan method relative to control.
The target of test [5] is Insulin-like growth factor 1 receptor (Homo sapiens) (UniProt P08069). Kind of test: Binding affinity to wild-type human partial length IGF1R (L972 to D1294 residues) expressed in bacterial expression system assessed as residual binding level at 1 uM by Kinomescan method relative to control.
The target in test [6] is Protein kinase C iota type (Homo sapiens) (UniProt P41743). Description: Binding affinity to wild-type human partial length PRKCI (H215 to V587 residues) expressed in mammalian expression system assessed as residual binding level at 1 uM by Kinomescan method relative to control. The method, boiled down:
as §2

Test [7] addresses Mitogen-activated protein kinase kinase kinase 7 (Homo sapiens) (UniProt O43318). Kind of test: Binding affinity to wild-type human partial length TAK1 (M1 to Q303 residues) expressed in mammalian expression system assessed as residual binding level at 1 uM by Kinomescan method relative to control. The method, boiled down:
as §1

The target of test [8] is Tyrosine-protein kinase JAK1 (Homo sapiens) (UniProt P23458). Description: Binding affinity to wild-type human partial length JAK1 JH1 catalytic domain (V856 to K1154 residues) expressed in bacterial expression system assessed as residual binding level at 1 uM by Kinomescan method relative to control.
Test [9] deals with MAP/microtubule affinity-regulating kinase 3 (Homo sapiens) (UniProt P27448). Description: Binding affinity to wild-type human full length MARK3 (M1 to L729 residues) expressed in bacterial expression system assessed as residual binding level at 1 uM by Kinomescan method relative to control. In outline: (§3)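 KinomeScan, an active site-directed competition binding panel of 468 kinases. The test compound was at 1 μM. The readout is remaining kinase binding as a percentage of the DMSO control. Scores above 35% were treated as weak binding and not listed.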

The target of test [10] is cAMP-dependent protein kinase catalytic subunit PRKX (Homo sapiens) (UniProt P51817). Kind of test: Binding affinity to wild-type human partial length PRKX (M1 to F358 residues) expressed in bacterial expression system assessed as residual binding level at 1 uM by Kinomescan method relative to control.
The target in test [11] is Tyrosine-protein kinase ZAP-70 (Homo sapiens) (UniProt P43403). Description: Binding affinity to wild-type human partial length ZAP70 (D20 to G299 residues) expressed in mammalian expression system assessed as residual binding level at 1 uM by Kinomescan method relative to control.
The target in test [12] is Calcium/calmodulin-dependent protein kinase type II subunit beta (Homo sapiens) (UniProt Q13554). Description: Binding affinity to wild-type human partial length CAMK2B (M1 to Q380 residues) expressed in bacterial expression system assessed as residual binding level at 1 uM by Kinomescan method relative to control.
Test [13] addresses Epithelial discoidin domain-containing receptor 1 (Homo sapiens) (UniProt Q08345). Kind of test: Binding affinity to wild-type human partial length DDR1 (R565 to V876 residues) expressed in bacterial expression system assessed as residual binding level at 1 uM by Kinomescan method relative to control. In outline:
as §2

Test [14] has as its target Phosphatidylinositol 4,5-bisphosphate 3-kinase catalytic subunit gamma isoform (Homo sapiens) (UniProt P48736). Kind of test: Binding affinity to wild-type human partial length PIK3CG (S144 to A1102 residues) expressed in mammalian expression system assessed as residual binding level at 1 uM by Kinomescan method relative to control.
Test [15] deals with Myotonin-protein kinase (Homo sapiens) (UniProt Q09013). Kind of test: Binding affinity to wild-type human partial length DMPK (V47 to V415 residues) expressed in bacterial expression system assessed as residual binding level at 1 uM by Kinomescan method relative to control.
Test [16] deals with Dual specificity protein kinase CLK4 (Homo sapiens) (UniProt Q9HAZ1). Kind of test: Binding affinity to wild-type human partial length CLK4 (R135 to K481 residues) expressed in bacterial expression system assessed as residual binding level at 1 uM by Kinomescan method relative to control.
In test [17] the target is Serine/threonine-protein kinase Nek1 (Homo sapiens) (UniProt Q96PY6). Description: Binding affinity to wild-type human partial length NEK1 (M1 to K278 residues) expressed in bacterial expression system assessed as residual binding level at 1 uM by Kinomescan method relative to control.
Test [18] concerns the target Serine/threonine-protein kinase TNNI3K (Homo sapiens) (UniProt Q59H18). Kind of test: Binding affinity to wild-type human full length TNNI3K (M1 to S835 residues) expressed in bacterial expression system assessed as residual binding level at 1 uM by Kinomescan method relative to control. The method, boiled down: as §3
Test [19] concerns the target Cyclin-dependent kinase 7 (Homo sapiens) (UniProt P50613). Kind of test: Binding affinity to wild-type human full length CDK7 (M1 to L344 residues) expressed in mammalian expression system assessed as residual binding level at 1 uM by Kinomescan method relative to control. The method, boiled down:
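Active-site-directed KinomeScan competition binding panel covering 468 kinases, compound tested at 1 μM. Each readout is the kinase signal remaining with compound, expressed as a percentage of the DMSO control. […]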

For test [20], the target named is Fibroblast growth factor receptor 1 (Homo sapiens, UniProt P11362). Kind of test: Inhibition of recombinant human His-tagged FGFR1 (308 to 731 residues) expressed in baculovirus expression system using tyrosine-4 peptide as substrate incubated for 1 hr by Z'-LYTE assay.
Test [21] concerns the target Mitogen-activated protein kinase kinase kinase 6 (Homo sapiens) (UniProt O95382). Description: Binding affinity to wild-type human partial length ASK2 (M278 to R972 residues) expressed in mammalian expression system assessed as residual binding level at 1 uM by Kinomescan method relative to control. The method, boiled down:
as §3

Chain of Tyrosine-protein kinase JAK1 (Homo sapiens) (P23458 whole entry, the tested form may be a part): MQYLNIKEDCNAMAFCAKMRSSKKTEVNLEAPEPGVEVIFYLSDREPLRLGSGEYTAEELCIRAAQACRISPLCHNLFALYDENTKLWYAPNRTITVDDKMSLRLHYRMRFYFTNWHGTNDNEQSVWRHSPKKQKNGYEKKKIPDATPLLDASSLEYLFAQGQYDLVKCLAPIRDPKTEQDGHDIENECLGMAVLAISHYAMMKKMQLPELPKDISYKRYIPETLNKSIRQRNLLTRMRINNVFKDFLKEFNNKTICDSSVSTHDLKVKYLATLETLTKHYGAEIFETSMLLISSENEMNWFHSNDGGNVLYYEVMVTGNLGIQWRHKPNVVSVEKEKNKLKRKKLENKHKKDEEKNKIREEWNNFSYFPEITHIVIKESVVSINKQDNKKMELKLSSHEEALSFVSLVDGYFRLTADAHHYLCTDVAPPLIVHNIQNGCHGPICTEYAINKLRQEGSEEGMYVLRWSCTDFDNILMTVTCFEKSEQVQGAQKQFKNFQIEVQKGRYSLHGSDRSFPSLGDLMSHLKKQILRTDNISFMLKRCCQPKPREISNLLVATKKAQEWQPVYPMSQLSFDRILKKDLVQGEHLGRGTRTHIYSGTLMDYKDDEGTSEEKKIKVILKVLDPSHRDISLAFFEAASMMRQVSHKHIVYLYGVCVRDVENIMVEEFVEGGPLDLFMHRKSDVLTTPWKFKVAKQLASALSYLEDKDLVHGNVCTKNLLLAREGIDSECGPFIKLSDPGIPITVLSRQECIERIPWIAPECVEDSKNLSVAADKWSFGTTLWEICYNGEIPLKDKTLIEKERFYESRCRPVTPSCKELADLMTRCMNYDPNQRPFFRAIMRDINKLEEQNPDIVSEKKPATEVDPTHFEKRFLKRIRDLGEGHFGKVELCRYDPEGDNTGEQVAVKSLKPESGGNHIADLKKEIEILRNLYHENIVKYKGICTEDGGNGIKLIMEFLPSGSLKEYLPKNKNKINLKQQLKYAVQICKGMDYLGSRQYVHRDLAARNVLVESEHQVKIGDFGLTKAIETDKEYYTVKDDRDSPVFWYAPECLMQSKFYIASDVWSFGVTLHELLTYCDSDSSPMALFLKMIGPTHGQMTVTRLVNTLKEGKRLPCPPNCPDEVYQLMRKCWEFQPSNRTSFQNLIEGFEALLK
Chain of Phosphatidylinositol 4,5-bisphosphate 3-kinase catalytic subunit gamma isoform (Homo sapiens) (P48736 whole entry, looked up, the tested form may be a part, canonical isoform): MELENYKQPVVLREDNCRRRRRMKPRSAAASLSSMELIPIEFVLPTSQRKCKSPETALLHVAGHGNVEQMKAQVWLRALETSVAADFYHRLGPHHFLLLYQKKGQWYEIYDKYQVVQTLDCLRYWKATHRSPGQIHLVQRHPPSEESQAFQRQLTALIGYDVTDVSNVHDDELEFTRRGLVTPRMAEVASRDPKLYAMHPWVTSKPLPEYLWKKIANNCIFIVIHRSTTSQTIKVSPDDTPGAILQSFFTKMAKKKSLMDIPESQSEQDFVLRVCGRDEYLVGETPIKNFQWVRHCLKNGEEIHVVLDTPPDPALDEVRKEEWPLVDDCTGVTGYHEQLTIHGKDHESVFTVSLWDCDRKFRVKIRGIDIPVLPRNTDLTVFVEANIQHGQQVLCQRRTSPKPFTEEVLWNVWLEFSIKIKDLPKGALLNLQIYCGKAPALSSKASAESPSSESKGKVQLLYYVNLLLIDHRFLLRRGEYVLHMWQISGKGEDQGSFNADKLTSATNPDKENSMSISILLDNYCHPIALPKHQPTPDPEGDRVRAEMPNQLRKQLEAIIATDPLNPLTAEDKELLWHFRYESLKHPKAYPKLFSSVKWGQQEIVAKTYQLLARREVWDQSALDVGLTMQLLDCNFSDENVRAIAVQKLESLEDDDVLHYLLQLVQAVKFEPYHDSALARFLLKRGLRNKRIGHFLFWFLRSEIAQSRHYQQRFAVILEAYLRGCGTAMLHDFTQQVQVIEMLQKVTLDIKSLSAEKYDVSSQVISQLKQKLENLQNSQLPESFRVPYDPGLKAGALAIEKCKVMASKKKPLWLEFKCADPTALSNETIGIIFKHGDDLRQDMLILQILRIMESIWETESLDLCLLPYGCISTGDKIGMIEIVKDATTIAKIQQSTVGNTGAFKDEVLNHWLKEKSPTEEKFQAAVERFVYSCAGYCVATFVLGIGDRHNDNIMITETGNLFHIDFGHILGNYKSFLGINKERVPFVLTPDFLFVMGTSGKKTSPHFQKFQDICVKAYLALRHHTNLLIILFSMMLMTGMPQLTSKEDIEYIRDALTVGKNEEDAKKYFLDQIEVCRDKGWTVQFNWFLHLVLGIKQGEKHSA
Chain of Myotonin-protein kinase (Homo sapiens) (Q09013 whole entry, the tested form may be a part): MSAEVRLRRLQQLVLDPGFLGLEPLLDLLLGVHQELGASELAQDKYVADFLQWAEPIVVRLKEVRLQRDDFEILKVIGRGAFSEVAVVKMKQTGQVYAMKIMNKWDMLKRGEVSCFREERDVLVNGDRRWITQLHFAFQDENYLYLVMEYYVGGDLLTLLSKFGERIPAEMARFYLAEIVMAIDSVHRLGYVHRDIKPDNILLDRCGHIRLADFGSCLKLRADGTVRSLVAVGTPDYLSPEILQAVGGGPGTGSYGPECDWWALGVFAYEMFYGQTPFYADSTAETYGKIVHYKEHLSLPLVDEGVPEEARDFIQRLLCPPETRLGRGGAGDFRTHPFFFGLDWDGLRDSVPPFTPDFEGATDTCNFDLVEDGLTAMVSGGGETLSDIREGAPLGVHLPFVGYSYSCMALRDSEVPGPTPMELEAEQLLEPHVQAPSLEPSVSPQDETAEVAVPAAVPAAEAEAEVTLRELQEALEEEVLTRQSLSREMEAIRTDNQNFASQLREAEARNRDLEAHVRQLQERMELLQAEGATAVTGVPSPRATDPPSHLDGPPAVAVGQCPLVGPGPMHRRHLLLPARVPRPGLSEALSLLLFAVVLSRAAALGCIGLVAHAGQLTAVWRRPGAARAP
Chain of Mitogen-activated protein kinase kinase kinase 7 (Homo sapiens) (O43318 whole entry, the tested form may be a part): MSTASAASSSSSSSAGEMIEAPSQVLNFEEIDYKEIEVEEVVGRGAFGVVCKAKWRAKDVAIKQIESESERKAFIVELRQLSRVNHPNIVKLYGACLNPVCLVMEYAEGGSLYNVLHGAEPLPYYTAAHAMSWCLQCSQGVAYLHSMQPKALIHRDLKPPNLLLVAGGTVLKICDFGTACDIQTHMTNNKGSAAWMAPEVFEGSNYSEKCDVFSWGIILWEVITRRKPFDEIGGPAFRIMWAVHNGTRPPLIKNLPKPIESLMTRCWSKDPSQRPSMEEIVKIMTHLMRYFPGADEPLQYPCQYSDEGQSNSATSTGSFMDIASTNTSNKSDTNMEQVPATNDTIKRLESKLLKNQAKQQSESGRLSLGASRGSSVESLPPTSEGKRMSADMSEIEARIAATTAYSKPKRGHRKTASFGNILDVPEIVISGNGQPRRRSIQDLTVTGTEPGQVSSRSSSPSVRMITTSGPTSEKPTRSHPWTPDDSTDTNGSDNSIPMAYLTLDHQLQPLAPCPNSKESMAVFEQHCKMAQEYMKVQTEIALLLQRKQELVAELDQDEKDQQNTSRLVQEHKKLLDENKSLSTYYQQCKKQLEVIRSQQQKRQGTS
Chain of Vascular endothelial growth factor receptor 2 (Homo sapiens) (P35968 whole entry, the tested form may be a part): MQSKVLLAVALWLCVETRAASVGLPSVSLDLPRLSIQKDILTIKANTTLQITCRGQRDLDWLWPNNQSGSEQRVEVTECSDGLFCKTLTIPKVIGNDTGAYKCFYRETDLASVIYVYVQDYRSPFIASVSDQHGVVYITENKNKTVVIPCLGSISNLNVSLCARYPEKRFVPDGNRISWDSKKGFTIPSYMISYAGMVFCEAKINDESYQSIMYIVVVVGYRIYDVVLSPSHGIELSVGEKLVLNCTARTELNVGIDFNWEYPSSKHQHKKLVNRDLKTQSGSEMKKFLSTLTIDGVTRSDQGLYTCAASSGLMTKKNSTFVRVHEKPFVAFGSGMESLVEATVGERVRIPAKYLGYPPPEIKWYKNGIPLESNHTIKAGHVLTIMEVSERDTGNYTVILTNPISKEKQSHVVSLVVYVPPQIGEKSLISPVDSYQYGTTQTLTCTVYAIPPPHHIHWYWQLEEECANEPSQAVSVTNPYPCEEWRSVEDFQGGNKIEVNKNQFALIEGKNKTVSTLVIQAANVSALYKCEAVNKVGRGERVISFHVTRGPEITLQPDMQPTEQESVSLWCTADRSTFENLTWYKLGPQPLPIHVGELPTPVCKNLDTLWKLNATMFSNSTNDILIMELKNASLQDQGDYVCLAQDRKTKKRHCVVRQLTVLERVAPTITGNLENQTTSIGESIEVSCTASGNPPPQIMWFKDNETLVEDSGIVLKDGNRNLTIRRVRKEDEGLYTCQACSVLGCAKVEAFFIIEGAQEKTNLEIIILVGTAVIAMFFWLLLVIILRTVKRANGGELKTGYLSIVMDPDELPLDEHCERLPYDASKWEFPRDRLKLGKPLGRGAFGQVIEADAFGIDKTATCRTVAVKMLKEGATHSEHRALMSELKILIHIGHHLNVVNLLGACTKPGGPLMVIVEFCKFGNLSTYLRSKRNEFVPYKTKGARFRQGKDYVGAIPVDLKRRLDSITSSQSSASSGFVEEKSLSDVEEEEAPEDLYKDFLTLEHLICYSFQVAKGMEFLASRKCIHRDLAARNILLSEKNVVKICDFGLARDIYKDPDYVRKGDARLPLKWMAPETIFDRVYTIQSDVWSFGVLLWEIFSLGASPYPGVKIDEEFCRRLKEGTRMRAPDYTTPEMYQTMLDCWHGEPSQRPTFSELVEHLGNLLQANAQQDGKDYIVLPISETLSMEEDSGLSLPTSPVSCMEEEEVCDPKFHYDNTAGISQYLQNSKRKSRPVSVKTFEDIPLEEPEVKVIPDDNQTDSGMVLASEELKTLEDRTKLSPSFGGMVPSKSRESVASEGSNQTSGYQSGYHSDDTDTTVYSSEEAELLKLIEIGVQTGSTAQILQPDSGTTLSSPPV

Turning to `C=CC(=O)Nc1ccccc1Nc1nc(Nc2ccc(N3CCN(C)CC3)cc2)ncc1C(=O)Nc1c(C)cccc1Cl`, the Activity in test [1] was found to be 94%; in test [2], 1%; in test [3] it was 100%; in [4], 100%; in test [5], 100%; in test [6] it was 94%. For the same compound, the Activity turned out to be 99% in test [7]; 100% in test [8]; 90% in [9]; 100% in [10]; 100% in [11]; 100% in [12]. In addition, the Activity in test [13] worked out at 1.1%; in [14], 100%; in test [15] it was 100%; in test [16], 100%; in test [17], 100%; in [18], 83%. Besides, the Activity in test [19] was 100%; in test [21], 64%. For the same compound, the half-inhibitory concentration (IC50) (as a rule, the point on the concentration scale where inhibition reaches its midpoint) in test [20] was found to be 8.34 µM.
